Counter-ions that a name gives are not always drawn.

The nature of experiment [1]: Cytotoxicity against human A549 cells after 48 hrs by SRB assay. The format is functional, cell-based. The note with it: A549, 48 h. The gist of the method:
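A549 human lung adenocarcinoma cells; cytotoxicity read by sulforhodamine B (SRB) staining, with adriamycin as positive control.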

The nature of experiment [2]: Cytotoxicity against human HL60 cells after 48 hrs by MTT assay. The note with it: HL-60, 48 h. The experiment is classed as functional, cell-based. The method in brief: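 HL-60 human leukemia cells; viability read by MTT reduction, with adriamycin as positive control.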
On the technique in general: Formazan colour is commonly taken as a measure of viable cells.

In the case of `C=C1Cc2ccc3[nH]c4c5c3c2[C@H]2[C@@H]1C[C@@H]2C(C)(C)O[C@H]5[C@@H]1CC[C@@]2(O)C3=C[C@@H](O)[C@@H](C(=C)C)O[C@H]3CC[C@]2(C)[C@@]41C`, the half-maximal inhibitory concentration (IC50) in experiment [1] and in experiment [2] was over 10 µM in each case.
As for `CC(=O)OC(C)(C)[C@H]1O[C@H]2CC[C@@]3(C)[C@@H](CC[C@H]4Cc5c([nH]c6ccccc56)[C@@]43C)C2=CC1=O`, the IC50 in experiment [1] and in experiment [2] was over 10 µM in each case.
`C=C(C)[C@@H]1CC=C2[C@H](CC[C@@]3(C)[C@@]2(O)CC[C@H]2Cc4c([nH]c5ccc6c(c45)[C@@H]4[C@@H](C(C)(C)O)C[C@@H]4C6(C)C)[C@@]23C)O1`: the IC50 in experiment [1] and in experiment [2] was over 10 µM in each case.
Consider `C=C(C)[C@H]1O[C@H]2CC[C@@]3(C)[C@@](O)(CC[C@]4(OC)O[C@@H]5OC(C)(C)[C@H]6C[C@@H]7C(=C)Cc8c(Cl)cc9[nH]c(c5c9c8[C@@]76O)[C@@]43C)[C@]23O[C@@H]3[C@H]1O`, for which the values for the half-inhibitory concentration (IC50) in experiment [1] and in experiment [2] were 6.3 µM and 5 µM, respectively.
As for `C=C(C)[C@H]1O[C@H]2CC[C@@]3(C)[C@@](O)(CC[C@H]4Cc5c([nH]c6ccccc56)[C@@]43C)[C@]23O[C@@H]3[C@H]1O`, the IC50 in experiment [1] and in experiment [2] was over 10 µM each time.
As for `C=C1Cc2ccc3[nH]c4c5c3c2[C@H]2[C@@H]1C[C@@H]2C(C)(C)O[C@H]5[C@@H]1CC[C@@]2(O)[C@@]35O[C@@H]3[C@@H](O)[C@@H](C(=C)C)O[C@H]5CC[C@]2(C)[C@@]41C` [PENITREM B], the IC50 in experiment [1] and in experiment [2] was over 10 µM in each case.
Take `C=C(C)[C@H]1C[C@H](C(C)(C)O)[C@H]1c1cccc2c1C(=O)C[C@@H]1CC[C@@]3(O)C4=C[C@@H](O)[C@@H](C(=C)C)O[C@H]4CC[C@]3(C)[C@@]1(C)C(=O)N2`: the IC50 in experiment [1] and in experiment [2] was over 10 µM in each case.
Turning to `C=C(C)[C@H]1O[C@H]2CC[C@@]3(C)[C@@](O)(CC[C@]4(O)O[C@@H]5OC(C)(C)[C@H]6C[C@@H]7C(=C)Cc8c(Cl)cc9[nH]c(c5c9c8[C@@]76O)[C@]34C)[C@]23O[C@@H]3[C@H]1O`, the IC50 (in general, the concentration that inhibits the measured activity by half) amounted to 11.5 µM in experiment [1] and 9.6 µM in experiment [2].
Taken in the same sequence, the figures for `CC(C)(O)[C@H]1O[C@H]2CC[C@@]3(C)[C@@H](CC[C@H]4Cc5c([nH]c6ccccc56)[C@@]43C)C2=C[C@H]1O` were 4.6 µM and 2.6 µM.
Taken in the same sequence, the figures for `C=C1Cc2ccc3[nH]c4c(c3c2[C@H]2[C@@H]1C[C@@H]2C(C)(C)O)C[C@@H]1CC[C@@]2(O)C3=C[C@@H](O)[C@@H](C(=C)C)O[C@H]3CC[C@]2(C)[C@@]41C` were over 10 µM and over 10 µM.
Regarding `C=C1Cc2c(Cl)cc3[nH]c4c5c3c2[C@H]2[C@@H]1C[C@@H]2C(C)(C)O[C@H]5[C@@H]1CC[C@@]2(O)[C@@]35O[C@@H]3[C@@H](O)[C@@H](C(=C)C)O[C@H]5CC[C@]2(C)[C@@]41C` [PENITREM F], the IC50 in experiment [1] is 8.2 µM; in experiment [2], 3.3 µM.
Take `C=C(C)[C@H]1O[C@H]2CC[C@@]3(C)[C@@](O)(CC[C@H]4[C@@H]5OC(C)(C)[C@H]6C[C@@H]7C(=C)Cc8ccc9[nH]c(c5c9c8[C@@]76O)[C@@]43C)[C@]23O[C@@H]3[C@H]1O`: the IC50 in experiment [1] and in experiment [2] was over 10 µM in each case.
Regarding `C=C(C)[C@H]1O[C@H]2CC[C@@]3(C)[C@@](O)(CC[C@H]4[C@@H]5OC(C)(C)[C@H]6C[C@@H]7C(=C)Cc8c(Cl)cc9[nH]c(c5c9c8[C@@]76O)[C@@]43C)[C@]23O[C@@H]3[C@H]1O`, the IC50 in experiment [1] amounted to 8.4 µM; in experiment [2], 7 µM.
As for `COc1cccc2c1C(=O)c1c(O)c3c(c(O)c1C2=O)C[C@@](O)(C(=O)CO)C[C@@H]3O[C@H]1C[C@H](N)[C@H](O)[C@H](C)O1` [DOXORUBICIN HYDROCHLORIDE], the IC50 in experiment [1] came to 0.3 µM; in experiment [2] it was 0.067 µM.
Take `C=C(C)[C@H]1O[C@H]2CC[C@@]3(C)[C@@](O)(CC[C@]4(OC)O[C@@H]5OC(C)(C)[C@H]6C[C@@H]7C(=C)Cc8ccc9[nH]c(c5c9c8[C@@]76O)[C@@]43C)[C@]23O[C@@H]3[C@H]1O`: the half-maximal inhibitory concentration (IC50) in experiment [1] and in experiment [2] was over 10 µM throughout.
For `C=C1Cc2ccc3[nH]c4c(c3c2[C@H]2[C@@H]1C[C@@H]2C(C)(C)O)[C@@H](OC)[C@@H]1CC[C@@]2(O)[C@@]35O[C@@H]3[C@@H](O)[C@@H](C(=C)C)O[C@H]5CC[C@]2(C)[C@@]41C`, the values for the IC50 in experiment [1] and in experiment [2] were 9.2 µM and over 10 µM, respectively.
On to `C=C1Cc2c(Cl)cc3[nH]c4c5c3c2[C@H]2[C@@H]1C[C@@H]2C(C)(C)O[C@H]5[C@@H]1CC[C@@]2(O)C3=C[C@@H](O)[C@@H](C(=C)C)O[C@H]3CC[C@]2(C)[C@@]41C` [PENITREM C], for which the concentration for half-maximal inhibition (IC50) in experiment [1] is 8 µM; in experiment [2] it was 4.7 µM.
Taken in the same sequence, the figures for `C=C(C)[C@H]1O[C@H]2CC[C@@]3(C)[C@@](O)(CC[C@H]4Cc5c([nH]c6ccccc56)[C@@]43C)C2=C[C@H]1O` were over 10 µM and over 10 µM.

The values above are taken from ChEMBL document CHEMBL3865832, “Rhizovarins A-F, Indole-Diterpenes from the Mangrove-Derived Endophytic Fungus Mucor irregularis QEN-189” (J Nat Prod, 2016).
